Assay results published in PMC9826503 (Chemmedchem, 2022).
Read-outs that look alike come from different tables or passages of the source.

Columns and labels:
[1] = tested on: non-tumorigenic breast epithelial cell line MCF12A; assay: Resazurin cytotoxicity assay, MCF-12A; format: cell-based; conditions: read-out: MCF-12A IC50 and SD
[2] = tested on: cancer cell lines (HeLa, HCC70, MCF-7); assay: Resazurin cytotoxicity assay, cancer cell lines as a group; format: cell-based; conditions: read-out: IC50 values against the cancer cells
In short: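 HeLa, HCC70 and MCF-7 cells seeded at 5000 cells/well and left to attach overnight (37 °C, 9 % CO2). Treated 96 h with test compound (15.63–500.00 μM), 2 % (v/v) DMSO vehicle, or paclitaxel control (0.16–500 nM). Resazurin then added for 2–4 h; fluorescence read at ex 560/em 590 nm. Done in triplicate; IC50 by non-linear regression.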

[3] = tested on: HCC70 triple negative breast cancer cell line; assay: Resazurin cytotoxicity assay, HCC70; format: cell-based; conditions: for IC50: read-out: HCC70 IC50 and SD
[4] = tested on: MCF-7 hormone responsive breast cancer cell line; assay: Resazurin cytotoxicity assay, MCF-7; format: cell-based; conditions: for IC50: read-out: MCF-7 IC50 and SD
[5] = tested on: HeLa cervical cancer cell line; assay: Resazurin cytotoxicity assay, HeLa; format: cell-based
[6] = biological target: T1, recombinant human topoisomerase I (Homo sapiens, UniProt P11387); assay: Topoisomerase I inhibition; format: biochemical
T1 sequence (P11387 1-765): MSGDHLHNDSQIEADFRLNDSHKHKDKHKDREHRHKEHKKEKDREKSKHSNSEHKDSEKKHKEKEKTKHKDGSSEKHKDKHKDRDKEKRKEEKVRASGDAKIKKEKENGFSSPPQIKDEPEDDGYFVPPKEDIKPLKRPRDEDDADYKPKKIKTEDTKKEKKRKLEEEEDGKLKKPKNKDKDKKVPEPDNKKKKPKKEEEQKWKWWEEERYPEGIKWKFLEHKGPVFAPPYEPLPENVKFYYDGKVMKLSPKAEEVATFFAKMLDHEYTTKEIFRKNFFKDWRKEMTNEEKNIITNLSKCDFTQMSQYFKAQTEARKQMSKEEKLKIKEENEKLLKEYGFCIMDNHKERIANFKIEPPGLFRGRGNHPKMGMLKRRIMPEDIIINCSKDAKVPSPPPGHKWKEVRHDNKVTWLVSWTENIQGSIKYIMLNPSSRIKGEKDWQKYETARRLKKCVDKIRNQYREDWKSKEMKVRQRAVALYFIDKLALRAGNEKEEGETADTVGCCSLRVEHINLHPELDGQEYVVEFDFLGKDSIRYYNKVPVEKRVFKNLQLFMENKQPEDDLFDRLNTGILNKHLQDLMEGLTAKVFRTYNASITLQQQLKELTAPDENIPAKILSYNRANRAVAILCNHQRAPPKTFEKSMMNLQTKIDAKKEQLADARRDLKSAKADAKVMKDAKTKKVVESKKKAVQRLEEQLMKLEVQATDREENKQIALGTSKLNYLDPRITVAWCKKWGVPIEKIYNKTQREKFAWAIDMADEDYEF

[7] = Time-dependent stability studies by UV-Vis spectrophotometry; format: physicochemical; conditions: 10^−5 M, 1 hour intervals for 24 hours
In short: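 Test compound was dissolved at 10−5 M in anhydrous DMSO at room temperature and filtered. UV-Vis spectra were then recorded hourly over 24 hours.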

human genomic DNA (gDNA) = assay: Agarose gel electrophoresis, ethidium bromide displacement from gDNA; format: binding
In short: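 Human genomic DNA (100 ng) was incubated with test compound at 50 or 200 μM for 4 hours at 37 °C, alongside a 2 % (v/v) DMSO control and a cisplatin (200 μM) control. Mixtures with loading dye were run on a 0.8 % (w/v) agarose gel containing ethidium bromide, 45 min at 90 V in 1× TAE (40 mM Tris-acetate, 1 mM EDTA). Bands were imaged, and EtBr staining intensity was compared across lanes.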

[8] = biological target: T2, bovine serum albumin (BSA) (Bos taurus, UniProt P02769); assay: BSA UV-Vis absorption titration; format: binding; conditions: 280 nm
T2 sequence (P02769 25-607): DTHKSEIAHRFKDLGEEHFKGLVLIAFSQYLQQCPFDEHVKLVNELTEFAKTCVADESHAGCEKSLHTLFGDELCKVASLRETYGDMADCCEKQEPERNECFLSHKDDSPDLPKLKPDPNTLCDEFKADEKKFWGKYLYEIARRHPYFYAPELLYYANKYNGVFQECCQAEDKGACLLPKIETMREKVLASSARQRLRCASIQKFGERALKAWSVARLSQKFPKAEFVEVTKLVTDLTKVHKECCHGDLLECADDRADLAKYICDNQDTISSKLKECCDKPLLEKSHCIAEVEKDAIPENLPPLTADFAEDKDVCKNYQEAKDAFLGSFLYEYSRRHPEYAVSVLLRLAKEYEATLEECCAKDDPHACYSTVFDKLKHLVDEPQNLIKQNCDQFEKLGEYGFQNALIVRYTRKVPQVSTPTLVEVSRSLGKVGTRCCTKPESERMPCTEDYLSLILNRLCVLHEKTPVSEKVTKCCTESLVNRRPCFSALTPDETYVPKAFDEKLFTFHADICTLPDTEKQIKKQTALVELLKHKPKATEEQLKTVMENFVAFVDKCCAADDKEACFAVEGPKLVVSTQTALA
In short: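 BSA (~20 μM, PBS pH 7.2; concentration set from ε280 = 43824 M−1 cm−1) titrated with test compound (0–~380 μM; stocks in MeOH). Equal compound volumes added to the sample and reference cells; each mixture incubated 2 min. BSA absorbance at 280 nm fitted to a double-reciprocal plot of 1/(A0−A) vs 1/[compound]. kapp taken as the intercept/slope ratio.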

calf thymus DNA = assay: Methylene blue DNA competition assay; format: binding; conditions: 50 and 200 μM, 100 ng calf thymus DNA, 15 μg/mL methylene blue
In short: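 Each 100 μL reaction held methylene blue (15 μg/mL), calf thymus DNA (100 ng) and test compound (50 or 200 μM) in MilliQ water, with a 0.05 % (v/v) DMSO vehicle control. Mixtures were incubated 10 minutes at room temperature in the dark. An emission scan was then recorded under fixed excitation. Runs were done in triplicate.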

[9] = biological target: T2, bovine serum albumin (BSA); assay: BSA fluorescence quenching titration, with and without site markers; format: binding
In short: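 Emission spectra of BSA recorded at 293 K during titration with increasing test compound. Excitation 280 nm, emission 300–500 nm, slits 5 nm. Intensities corrected for inner filter effect using absorbances at the excitation and emission maxima. KSV from Stern-Volmer fit; kq = KSV/τ0, τ0 10−8 s. Site-marker runs: warfarin (site I) or ibuprofen (site II) added equimolar to BSA (each 5 μM) before titration.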

[10] = (IC50 value in MCF12-A)/(IC50 value in cancer cell line)
[11] = 96 hours, non-cancerous control
[12] = Ibuprofen site marker (site II)
[13] = No Site marker, KSV=kq τ0, τ0 10^−8 s

Row | Compound | IC50 [1, 11] | Stability in anhydrous DMSO (UV-Vis spectral changes) [7] | Intensity of EtBr stained gDNA band (human genomic DNA (gDNA); higher concentration (200 μM)) | apparent association constant (kapp) [8] | IC50 ([4]; 96 hours) | Competition with methylene blue for DNA binding (intercalation) (calf thymus DNA) | K SV [9, 12] | k q [9, 12] | K SV ([9]; No Site marker) | k q [9, 13] | K SV ([9]; Warfarin site marker (site I)) | k q ([9]; Warfarin site marker (site I)) | also measured
1 | CC(=O)O[C@H]1C(=O)[C@@]2(C)[C@H]([C@H](OC(=O)c3ccccc3)[C@]3(O)C[C@H](OC(=O)[C@H](O)[C@@H](NC(=O)c4ccccc4)c4ccccc4)C(C)=C1C3(C)C)[C@]1(OC(C)=O)CO[C@@H]1C[C@@H]2O [Paclitaxel, paclitaxel, reference compound] | – | – | – | – | – | – | – | – | – | – | – | – | IC50 ([1]; Homo sapiens, MCF-12A, 96 h): 0.0162 ± 0.00108 µM; IC50 [2]: 0.0024 to 0.00392 µM; SI (selectivity index), HCC70 [3, 10]: 4.12; IC50 ([3]; Homo sapiens, HCC70, 96 h): 0.00392 ± 0.00103 µM; SI (selectivity index), MCF-7 [4, 10]: 6.73; IC50 ([4]; Homo sapiens, MCF7, 96 h): 0.0024 ± 0.00111 µM; SI (selectivity index), HeLa [5, 10]: 5.96
2 | CC[C@@]1(O)C(=O)OCc2c1cc1n(c2=O)Cc2cc3ccccc3nc2-1 [camptothecin, reference compound] | – | – | – | – | – | – | – | – | – | – | – | – | Inhibition of Topo I activity ([6]; 200 μM): failed to inhibit the enzyme
3 | cis‐Cl, trans‐P‐[RuCl2(PPh3)2(btm)] [Compound 3] | 36.5 ± 1.08 µM | blue‐shifted and decreasing MLCT band at 525 nm and an emerging MLCT band at 437 nm | considerable dose‐dependent reduction in intensity | 18900 M⁻¹ | 8.87 ± 1.12 µM | no effect on the ability of methylene blue to bind to the DNA | 9130 M⁻¹ | 9.13e+11 M⁻¹ s⁻¹ | 69500 M⁻¹ | 6.95e+12 M⁻¹ s⁻¹ | 1290 M⁻¹ | 1.29e+11 M⁻¹ s⁻¹ | Inhibition of Topo I activity ([6]; 50 μM): complete inhibition of Topo I; IC50 ([5]; read-out: HeLa IC50 and SD, 96 hours): 6.29 ± 1.1 µM
4 | trans‐P‐[RuCl(PPh3)2(pmt)]Cl [Compound 1] | 60.1 µM | noticeable alterations in the electronic spectrum | considerable dose‐dependent reduction in intensity | 90200 M⁻¹ | 5.2 µM | competitively bind to the calf thymus DNA in a concentration‐dependent manner | 1360 M⁻¹ | 1.36e+11 M⁻¹ s⁻¹ | 88400 M⁻¹ | 8.84e+12 M⁻¹ s⁻¹ | 2090 M⁻¹ | 2.09e+11 M⁻¹ s⁻¹ | Intensity of EtBr stained gDNA band (human genomic DNA (gDNA); lower concentration (50 μM), relative to DMSO control): decreases in the intensity of the EtBr stained gDNA; Inhibition of Topo I activity ([6]; 50 and 200 μM): inhibited Topo I activity; fold less cytotoxic towards HCC70 compared to MCF-7 ([3]; HCC70 versus MCF-7): more than 10 fold; IC50 ([3]; 96 hours): 75.5 µM
